According to ChEMBL document CHEMBL1133913, “Discovery of (R)-1-[2-hydroxy-3-(4-hydroxy-phenyl)-propyl]-4-(4-methyl-benzyl)-piperidin-4-ol: a novel NR1/2B subtype selective NMDA receptor antagonist” (Bioorg Med Chem Lett, 2001):
pIC50, pKi: −log10 of the molar value.

Columns and labels:
Mus musculus = assay: In vivo evaluation for sound induced seizures in DBA/2 mice on intraperitoneal administration of compound 30 minutes before testing; assay type: functional; conditions: ip
Procedure, shortened: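 Mice given the compound intraperitoneally, then tested in the standard sound-induced seizure assay. An ED50 in mg/kg was derived for protection.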

[1] = target: T1, Alpha-1A adrenergic receptor (Homo sapiens, UniProt P35348); assay: (§1) In vitro binding affinity towards Alpha-1 adrenergic receptor by displacing [3H]prazosin radioligand
T1 sequence (P35348 whole entry): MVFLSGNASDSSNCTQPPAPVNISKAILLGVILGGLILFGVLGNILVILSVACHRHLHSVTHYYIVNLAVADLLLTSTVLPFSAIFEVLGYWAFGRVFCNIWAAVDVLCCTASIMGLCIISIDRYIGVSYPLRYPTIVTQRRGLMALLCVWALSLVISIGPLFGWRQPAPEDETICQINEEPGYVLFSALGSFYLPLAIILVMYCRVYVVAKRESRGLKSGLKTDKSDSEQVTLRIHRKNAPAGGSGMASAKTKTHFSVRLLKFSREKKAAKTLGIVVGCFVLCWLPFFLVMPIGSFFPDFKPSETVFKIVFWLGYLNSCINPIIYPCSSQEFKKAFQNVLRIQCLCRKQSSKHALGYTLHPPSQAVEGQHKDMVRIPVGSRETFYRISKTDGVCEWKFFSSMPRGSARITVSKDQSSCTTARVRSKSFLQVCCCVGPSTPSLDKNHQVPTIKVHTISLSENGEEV

[2] = target: Glutamate [NMDA] receptor; assay: Displacement of [3H]25-6981 from N-methyl-D-aspartate glutamate receptor; assay type: protein-complex assay
[3] = target: Adrenergic receptor alpha-1 (Homo sapiens) (UniProt P35348+P25100+P35368); assay: Selectivity ratio of alpha-1 receptor to that of NMDA was determined; assay type: protein assay
[4] = target: T2, Adrenergic receptor alpha-1 (Homo sapiens, UniProt P35348+P25100+P35368); assay: as §1; assay type: protein assay
T2 sequence (P35348 whole entry): T1 sequence (P35348 whole entry)
T2 sequence (P25100 whole entry): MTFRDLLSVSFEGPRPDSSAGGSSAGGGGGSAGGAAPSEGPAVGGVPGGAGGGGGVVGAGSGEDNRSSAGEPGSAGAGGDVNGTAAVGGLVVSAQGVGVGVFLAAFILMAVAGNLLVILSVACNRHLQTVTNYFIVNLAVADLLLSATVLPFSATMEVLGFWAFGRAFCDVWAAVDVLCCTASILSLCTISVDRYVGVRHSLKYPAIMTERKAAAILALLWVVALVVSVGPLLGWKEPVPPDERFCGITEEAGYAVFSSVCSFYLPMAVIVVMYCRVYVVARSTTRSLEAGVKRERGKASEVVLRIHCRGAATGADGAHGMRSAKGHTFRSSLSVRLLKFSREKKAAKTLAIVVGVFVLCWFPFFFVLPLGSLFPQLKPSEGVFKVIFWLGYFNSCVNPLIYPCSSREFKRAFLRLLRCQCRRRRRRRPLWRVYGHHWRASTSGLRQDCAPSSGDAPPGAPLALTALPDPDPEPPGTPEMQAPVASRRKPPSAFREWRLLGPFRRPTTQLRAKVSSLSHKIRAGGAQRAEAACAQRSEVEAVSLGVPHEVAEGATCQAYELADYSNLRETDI
T2 sequence (P35368 whole entry): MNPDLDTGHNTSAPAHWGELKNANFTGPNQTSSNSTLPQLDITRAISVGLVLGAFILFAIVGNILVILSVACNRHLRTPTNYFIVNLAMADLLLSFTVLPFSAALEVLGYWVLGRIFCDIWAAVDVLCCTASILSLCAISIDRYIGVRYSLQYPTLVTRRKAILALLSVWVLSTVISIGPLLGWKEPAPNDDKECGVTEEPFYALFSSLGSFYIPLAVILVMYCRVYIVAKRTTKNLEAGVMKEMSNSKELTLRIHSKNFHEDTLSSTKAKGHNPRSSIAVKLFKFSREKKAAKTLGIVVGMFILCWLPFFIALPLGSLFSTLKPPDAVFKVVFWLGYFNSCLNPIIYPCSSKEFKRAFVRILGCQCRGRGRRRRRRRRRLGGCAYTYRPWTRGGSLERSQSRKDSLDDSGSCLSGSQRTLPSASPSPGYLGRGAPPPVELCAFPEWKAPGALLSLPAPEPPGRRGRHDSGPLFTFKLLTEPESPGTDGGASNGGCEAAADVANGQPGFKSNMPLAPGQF

[5] = target: Glutamate receptor ionotropic, NMDA 2A (Rattus norvegicus, UniProt P35439+Q00959); assay: Evaluated for in vitro inhibition of recombinant rat NR1C/2A receptor expressed in xenopus oocytes; assay type: cell-based, Oocyte
Chain of Glutamate receptor ionotropic, NMDA 2A (Q00959 whole entry, one chain of several): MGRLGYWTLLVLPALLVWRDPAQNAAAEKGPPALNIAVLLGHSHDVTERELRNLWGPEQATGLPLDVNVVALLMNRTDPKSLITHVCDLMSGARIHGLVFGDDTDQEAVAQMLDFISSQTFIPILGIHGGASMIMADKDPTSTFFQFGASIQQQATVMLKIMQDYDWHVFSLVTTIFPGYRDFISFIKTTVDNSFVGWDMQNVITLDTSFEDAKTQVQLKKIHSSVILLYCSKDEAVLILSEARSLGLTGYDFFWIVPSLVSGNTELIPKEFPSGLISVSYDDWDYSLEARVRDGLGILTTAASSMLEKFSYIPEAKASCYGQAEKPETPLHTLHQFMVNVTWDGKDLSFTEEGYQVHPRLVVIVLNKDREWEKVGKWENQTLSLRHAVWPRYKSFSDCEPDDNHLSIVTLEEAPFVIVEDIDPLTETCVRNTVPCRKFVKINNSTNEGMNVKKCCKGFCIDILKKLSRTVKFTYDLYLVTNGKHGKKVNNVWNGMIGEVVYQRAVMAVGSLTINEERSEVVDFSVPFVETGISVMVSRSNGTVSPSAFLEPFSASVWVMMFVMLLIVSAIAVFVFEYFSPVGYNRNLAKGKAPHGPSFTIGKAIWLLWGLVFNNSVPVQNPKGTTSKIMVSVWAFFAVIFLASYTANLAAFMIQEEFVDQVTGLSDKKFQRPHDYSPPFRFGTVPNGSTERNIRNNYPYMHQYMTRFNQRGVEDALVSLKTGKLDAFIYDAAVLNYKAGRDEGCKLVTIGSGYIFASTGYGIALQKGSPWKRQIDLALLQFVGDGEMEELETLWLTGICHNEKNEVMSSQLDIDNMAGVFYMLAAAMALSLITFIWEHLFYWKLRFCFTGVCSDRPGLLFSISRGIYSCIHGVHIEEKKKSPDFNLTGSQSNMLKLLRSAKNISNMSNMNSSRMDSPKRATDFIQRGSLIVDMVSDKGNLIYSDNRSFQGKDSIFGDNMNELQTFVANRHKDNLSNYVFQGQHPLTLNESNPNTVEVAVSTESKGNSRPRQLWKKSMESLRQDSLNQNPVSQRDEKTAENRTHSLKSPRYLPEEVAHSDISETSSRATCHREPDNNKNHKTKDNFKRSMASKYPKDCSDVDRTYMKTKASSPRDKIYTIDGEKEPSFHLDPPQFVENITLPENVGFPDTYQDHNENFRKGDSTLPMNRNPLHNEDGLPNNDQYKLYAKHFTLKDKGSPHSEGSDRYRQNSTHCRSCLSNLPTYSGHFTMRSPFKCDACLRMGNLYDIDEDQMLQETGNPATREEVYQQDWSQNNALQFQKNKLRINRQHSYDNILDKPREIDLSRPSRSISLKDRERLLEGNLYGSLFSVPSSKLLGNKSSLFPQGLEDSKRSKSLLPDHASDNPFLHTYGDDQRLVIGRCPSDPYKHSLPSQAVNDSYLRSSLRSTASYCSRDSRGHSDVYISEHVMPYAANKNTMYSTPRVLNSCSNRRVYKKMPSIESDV
Procedure, shortened: (§2)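 Two-electrode voltage clamp on Xenopus oocytes expressing recombinant rat NMDA receptors, NR1C/2A or NR1C/2B subunit combination. Concentrations spanned 10 nM–[…]. Values are the geometric mean of three experiments.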

[6] = target: Glutamate receptor ionotropic, NMDA 2B (Rattus norvegicus, UniProt P35439+Q00960); assay: Evaluated for in vitro inhibition of recombinant rat NR1C/2B receptor expressed in xenopus oocytes; assay type: cell-based, Oocyte; procedure, shortened: as §2
Chain of Glutamate receptor ionotropic, NMDA 2B (Q00960 whole entry, one chain of several): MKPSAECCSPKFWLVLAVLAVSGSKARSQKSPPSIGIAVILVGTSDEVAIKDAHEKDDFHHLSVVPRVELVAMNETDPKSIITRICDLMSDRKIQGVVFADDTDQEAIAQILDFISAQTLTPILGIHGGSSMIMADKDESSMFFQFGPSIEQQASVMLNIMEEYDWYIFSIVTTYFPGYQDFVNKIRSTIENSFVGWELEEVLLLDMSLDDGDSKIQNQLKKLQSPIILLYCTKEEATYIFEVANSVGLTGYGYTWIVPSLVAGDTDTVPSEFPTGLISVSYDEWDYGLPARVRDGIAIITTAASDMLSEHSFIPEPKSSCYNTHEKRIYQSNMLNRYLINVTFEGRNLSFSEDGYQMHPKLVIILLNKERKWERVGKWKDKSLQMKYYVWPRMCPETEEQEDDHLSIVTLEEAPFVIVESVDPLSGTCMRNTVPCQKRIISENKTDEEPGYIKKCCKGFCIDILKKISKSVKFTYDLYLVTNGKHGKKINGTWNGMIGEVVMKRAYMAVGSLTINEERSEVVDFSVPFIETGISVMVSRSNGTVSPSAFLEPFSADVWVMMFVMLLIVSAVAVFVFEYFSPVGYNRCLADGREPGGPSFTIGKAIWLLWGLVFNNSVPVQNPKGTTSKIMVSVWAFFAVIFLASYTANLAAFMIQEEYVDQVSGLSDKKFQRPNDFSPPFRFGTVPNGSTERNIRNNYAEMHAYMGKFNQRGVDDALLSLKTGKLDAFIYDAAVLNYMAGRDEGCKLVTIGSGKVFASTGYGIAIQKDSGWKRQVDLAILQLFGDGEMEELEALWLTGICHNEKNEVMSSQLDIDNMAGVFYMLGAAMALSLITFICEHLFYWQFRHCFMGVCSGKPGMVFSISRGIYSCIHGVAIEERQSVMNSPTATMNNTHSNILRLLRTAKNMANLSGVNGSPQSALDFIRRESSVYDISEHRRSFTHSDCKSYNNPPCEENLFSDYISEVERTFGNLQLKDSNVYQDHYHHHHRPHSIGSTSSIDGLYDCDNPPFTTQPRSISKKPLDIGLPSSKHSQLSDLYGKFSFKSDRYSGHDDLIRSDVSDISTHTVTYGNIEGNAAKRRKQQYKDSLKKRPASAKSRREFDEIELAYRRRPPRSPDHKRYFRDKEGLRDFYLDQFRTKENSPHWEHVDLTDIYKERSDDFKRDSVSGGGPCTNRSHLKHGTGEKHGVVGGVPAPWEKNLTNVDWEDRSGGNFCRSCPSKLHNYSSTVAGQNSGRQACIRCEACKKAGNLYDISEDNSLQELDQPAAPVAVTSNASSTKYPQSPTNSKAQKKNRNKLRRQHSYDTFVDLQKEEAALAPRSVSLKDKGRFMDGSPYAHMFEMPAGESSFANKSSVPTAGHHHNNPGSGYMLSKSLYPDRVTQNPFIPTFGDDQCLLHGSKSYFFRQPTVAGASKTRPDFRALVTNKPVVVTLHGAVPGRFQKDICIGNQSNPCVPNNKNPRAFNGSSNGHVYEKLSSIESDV

| SMILES | ED50 (Mus musculus) | pKi [1] | pKi [2] | Selectivity ratio [3] | Ki [4] | pIC50 [5] | pIC50 [6] |
| --- | --- | --- | --- | --- | --- | --- | --- |
| Cc1ccc(CC2(O)CCN(C[C@@H](O)Cc3ccc(O)cc3)CC2)cc1 | 25 mg/kg | 5.14 | 8.12 |  |  |  |  |
| Oc1ccc(CC(O)CN2CCC(O)(Cc3ccc(Br)cc3)CC2)cc1 (stereo not given) |  |  |  | 216 | 2439 nM |  |  |
| COC(Cc1ccc(O)cc1)CN1CCC(Cc2ccccc2)CC1 (stereo not given) |  |  |  | 15 | 305 nM |  |  |
| O=C(Cc1ccc(O)cc1)CN1CCC(Cc2ccccc2)CC1 |  |  | 7.65 | 27 | 610 nM |  |  |
| Oc1ccc(C(O)CCN2CCC(Cc3ccccc3)CC2)cc1 (stereo not given) |  |  | 8.42 | 6 | 24.4 nM |  |  |
| C[C@@H](CN1CCC(Cc2ccccc2)CC1)[C@@H](O)c1ccc(O)cc1 |  |  | 8.25 | 32 | 180 nM |  |  |
| Cc1ccc(CC2(O)CCN(C[C@H](O)Cc3ccc(O)cc3)CC2)cc1 | 10 mg/kg | 5.14 | 8.31 |  |  | < 5.00 | 7.72 |
| Oc1ccc(CC(O)CN2CCC(O)(Cc3ccc(Cl)cc3)CC2)cc1 (stereo not given) |  |  | 7.82 | 374 | 5610 nM |  |  |
| Oc1ccc(CC(O)CN2CCC(O)(Cc3ccccc3)CC2)cc1 (stereo not given) |  |  | 7.65 | 200 | 4512 nM |  |  |
| CC(Cc1ccc(O)cc1)CN1CCC(Cc2ccccc2)CC1 (stereo not given) |  |  | 8.47 | 27 | 91.5 nM |  |  |
| Cc1ccc(CC2(O)CCN(CC(O)Cc3ccc(O)cc3)CC2)cc1 (stereo not given) |  |  | 8.12 | 789 | 5915 nM |  |  |
| Oc1ccc(CC(O)CN2CCC(Cc3ccccc3)CC2)cc1 (stereo not given) |  |  |  | 80 | 305 nM |  |  |
